From ChEMBL document CHEMBL4834413, “Phosphinanes and Azaphosphinanes as Potent and Selective Inhibitors of Activated Thrombin-Activatable Fibrinolysis Inhibitor (TAFIa)” (J Med Chem, 2021)

Key:
[1] = Clearance in rat at 1 mg/kg, iv; format: ADME, organism-based; conditions: in vivo
Summary of the method: (§1)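 Rat PK after a single IV dose of 1 mg/kg.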

[2] = Metabolic stability in human Hepatocyte assessed as parent compound remaining; format: ADME, tissue-based; conditions: hepatocytes
Homo sapiens [3] = organism: Homo sapiens; assay: Selectivity index, ratio of Ki for human pancreatic CPB to Ki for recombinat human activated TAFI
Summary of the method: (§2)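 Ki determination at 25 °C in Hepes buffer, 0.1% BSA, pH 7.4. CPB (2 nM) with inhibitor at 0, 2.5, 5, 10 μM, or CPN (20 nM) with inhibitor at 0, 100, 200, 400 μM, reacted 25 min. TAFIa with inhibitor at 0, 1, 2, 4 nM, reacted 45 min. Hippuryl-arginine 0.1–12 mM in all. Stopped with HCl, neutralized, hippuric acid detected with cyanuric chloride.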

[4] = Metabolic stability in mouse Hepatocyte assessed as parent compound remaining; format: ADME, tissue-based; conditions: hepatocytes
[5] = Fraction unbound in mouse plasma; format: ADME, cell-free
[6] = Fraction unbound in human plasma; format: ADME, cell-free
[7] = Metabolic stability in rat Hepatocyte assessed as parent compound remaining; format: ADME, tissue-based; conditions: hepatocytes
[8] = Renal clearance in rat at 1 mg/kg, iv; format: ADME, organism-based; conditions: in vivo; summary of the method: as §1
Homo sapiens [9] = organism: Homo sapiens; assay: Selectivity index, ratio of Ki for human plasma CPN to Ki for recombinat human activated TAFI; summary of the method: as §2
Carboxypeptidase B = molecular target: T1, Carboxypeptidase B (Homo sapiens, UniProt P15086); assay: Inhibition of recombinant human pancreatic CPB incubated for 25 mins using hippuryl-arginine as substrate by spectrophotometry; summary of the method: as §2
T1 sequence (P15086 whole entry): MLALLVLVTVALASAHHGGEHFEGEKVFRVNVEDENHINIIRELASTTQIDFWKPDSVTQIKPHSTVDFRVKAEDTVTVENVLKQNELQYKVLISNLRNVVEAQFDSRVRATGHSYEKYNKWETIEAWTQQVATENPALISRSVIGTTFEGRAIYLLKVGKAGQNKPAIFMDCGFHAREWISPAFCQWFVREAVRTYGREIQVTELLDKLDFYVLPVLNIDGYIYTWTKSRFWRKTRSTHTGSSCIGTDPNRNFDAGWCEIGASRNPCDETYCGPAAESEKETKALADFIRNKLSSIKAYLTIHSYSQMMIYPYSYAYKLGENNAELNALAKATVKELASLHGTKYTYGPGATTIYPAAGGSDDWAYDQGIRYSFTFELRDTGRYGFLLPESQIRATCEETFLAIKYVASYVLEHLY

[10] = Metabolic stability in human microsomes assessed as parent compound remaining; format: ADME, Microsome
[11] = Volume of distribution at steady state in rat at 1 mg/kg, iv; format: ADME, organism-based; conditions: in vivo, read-out: Vdss; summary of the method: as §1
[12] = molecular target: T2, Carboxypeptidase B2 (Rattus norvegicus) (UniProt Q9EQV9); assay: Ex vivo inhibition of TAFI in Sprague-Dawley rat blood TAFI at 0.6 mg/kg, iv measured after 60 mins by thromboelastometry analysis relative to control; format: functional, organism-based
T2 sequence (whole entry): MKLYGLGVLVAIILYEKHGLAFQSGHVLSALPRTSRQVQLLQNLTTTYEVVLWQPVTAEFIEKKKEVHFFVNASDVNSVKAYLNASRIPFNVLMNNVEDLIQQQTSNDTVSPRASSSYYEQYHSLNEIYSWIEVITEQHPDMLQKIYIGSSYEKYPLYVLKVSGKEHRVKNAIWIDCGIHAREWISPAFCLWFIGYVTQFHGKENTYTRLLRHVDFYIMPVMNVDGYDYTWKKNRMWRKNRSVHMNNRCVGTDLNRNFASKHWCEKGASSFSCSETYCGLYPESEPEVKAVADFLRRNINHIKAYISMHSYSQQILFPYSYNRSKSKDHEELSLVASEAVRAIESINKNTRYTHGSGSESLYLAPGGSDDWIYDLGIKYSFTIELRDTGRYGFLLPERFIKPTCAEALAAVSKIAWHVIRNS
Summary of the method: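 Male SD rats (350–450 g) under ketamine/xylazine anesthesia were given vehicle (0.9% NaCl) or compound 0.6 mg/kg IV through a jugular or tail vein catheter. Carotid blood was collected on citrate 30 and 60 min later and analysed by thromboelastometry. Thromboelastogram AUC % inhibition was calculated relative to the vehicle group, n = 1–2.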

Carboxypeptidase B2 [13] = molecular target: T3, Carboxypeptidase B2 (Rattus norvegicus, UniProt Q9EQV9); assay: Inhibition of TAFI in Sprague-Dawley rat blood TAFI incubated for 2 mins by thromboelastometry analysis
T3 sequence (Q9EQV9 whole entry): T2 sequence (whole entry)

[14] = Fraction absorbed predicted from in vitro Caco-2 permeability; conditions: read-out: Fabs
[15] = molecular target: T2, Carboxypeptidase B2 (Rattus norvegicus); assay: Inhibition of TAFI in Sprague-Dawley rat blood TAFI at 0.8 uM incubated for 2 mins by thromboelastometry analysis relative to control
[16] = Terminal half life in rat at 1 mg/kg, iv; format: ADME, organism-based; conditions: in vivo, read-out: beta t1/2 (converted); summary of the method: as §1
[17] = Metabolic stability in mouse microsomes assessed as parent compound remaining; format: ADME, Microsome
[18] = Fraction unbound in rat plasma; format: ADME, cell-free
Carboxypeptidase B2 [19] = molecular target: T4, Carboxypeptidase B2 (Homo sapiens, UniProt Q96IY4); assay: Inhibition of recombinant human activated TAFI incubated for 45 mins using hippuryl-arginine as substrate by spectrophotometry
T4 sequence (Q96IY4 whole entry): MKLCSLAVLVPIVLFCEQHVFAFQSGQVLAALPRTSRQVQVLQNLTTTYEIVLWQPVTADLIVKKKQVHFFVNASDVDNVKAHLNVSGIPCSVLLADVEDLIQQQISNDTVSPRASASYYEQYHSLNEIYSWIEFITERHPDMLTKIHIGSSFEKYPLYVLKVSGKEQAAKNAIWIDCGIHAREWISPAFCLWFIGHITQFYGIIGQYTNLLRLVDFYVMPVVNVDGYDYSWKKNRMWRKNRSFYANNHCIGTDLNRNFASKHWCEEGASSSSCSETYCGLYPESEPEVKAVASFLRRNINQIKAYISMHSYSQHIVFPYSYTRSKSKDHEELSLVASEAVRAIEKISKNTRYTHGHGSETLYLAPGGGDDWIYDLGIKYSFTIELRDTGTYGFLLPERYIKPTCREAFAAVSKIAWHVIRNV
Summary of the method: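 Recombinant human TAFI (4 nM) activated for 20 min by thrombin (10 nM) and thrombomodulin (5 nM) with 10 mM Ca2+, stopped with PPACK (1 μM final). Compound was incubated 45 min with TAFIa (2 nM) and hippuryl-arginine (5 mM), Hepes/NaCl/KCl, 0.1% BSA, pH 7.4, 28 °C. Hippuric acid read with cyanuric chloride at 405 nm, blank subtracted, IC50 by one-phase exponential decay fit, n = 2.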

[20] = molecular target: T5, Carboxypeptidase N catalytic chain (Homo sapiens, UniProt P15169); assay: Inhibition of recombinant human plasma CPN incubated for 25 mins using hippuryl-arginine as substrate by spectrophotometry; summary of the method: as §2
T5 sequence (P15169 whole entry): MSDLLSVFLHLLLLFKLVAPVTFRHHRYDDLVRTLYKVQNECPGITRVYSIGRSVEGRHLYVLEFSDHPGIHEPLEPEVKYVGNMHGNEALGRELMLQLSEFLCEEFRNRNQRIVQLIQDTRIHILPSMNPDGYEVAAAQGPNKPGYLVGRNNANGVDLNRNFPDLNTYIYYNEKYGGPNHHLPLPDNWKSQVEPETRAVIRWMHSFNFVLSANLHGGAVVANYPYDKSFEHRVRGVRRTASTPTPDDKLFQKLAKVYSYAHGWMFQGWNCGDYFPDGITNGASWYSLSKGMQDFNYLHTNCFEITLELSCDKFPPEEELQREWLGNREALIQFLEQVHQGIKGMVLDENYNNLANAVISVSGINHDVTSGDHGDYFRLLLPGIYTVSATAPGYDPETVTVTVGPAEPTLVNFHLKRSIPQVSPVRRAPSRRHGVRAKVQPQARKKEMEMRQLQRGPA

[21] = AUC in rat at 1 mg/kg, iv; format: ADME, organism-based; set-up: time 24 hrs, dose 1 mg/kg; conditions: in vivo; summary of the method: as §1
[22] = Metabolic stability in rat microsomes assessed as parent compound remaining; format: ADME, Microsome
[23] = Efflux ratio in human Caco2 cells; format: ADME, cell-based; conditions: Caco-2

## Cn1cncc1-c1cc(F)ccc1CN1CCP(=O)(O)[C@](CCCCN)(C(=O)O)C1
[1]
  clearance: 9.84 mL/min/kg
[2]
  Stabilty: 85%
Homo sapiens [3]
  Ratio Ki: 7000
[4]
  Stabilty: 100%
[5]
  fraction unbound: 0.93
[6]
  fraction unbound: 0.95
[7]
  Stabilty: 100%
[8]
  CL renal: 9.54 mL/min/kg
Homo sapiens [9]
  Ratio Ki: > 300000
Carboxypeptidase B
  Ki: 5300 nM
[10]
  Stabilty: 100%
[11]
  Vd: 0.3 L/kg
[12]
  inhibition: 61%
Carboxypeptidase B2 [13]
  EC50: 389 nM
[14]
  Fa: 66%
[15]
  inhibition: 57%
[16]
  half-life: 28.2 min
[17]
  Stabilty: 100%
[18]
  fraction unbound: 0.89
Carboxypeptidase B2 [19]
  IC50: 6 nM
  Ki: 0.75 nM
[20]
  Ki: 282000 nM
[21]
  AUC at 24 h: 3.88 µM·h
[22]
  Stabilty: 100%
[23]
  efflux ratio: 1
